From ChEMBL document CHEMBL4354867, “Validation and Characterization of Five Distinct Novel Inhibitors of Human Cytomegalovirus” (J Med Chem, 2020)
Calls of active or inactive are those of the source. No cut-off for these calls is given here.

How the values were obtained:
Human alphaherpesvirus 2 = test: Antiviral activity against HSV 2 infected in African green monkey Vero cells assessed as reduction in plaque formation incubated for 36 hrs by crystal violet staining based assay; type: functional, organism-based
Summary of the method: (§1)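 Plaque reduction in Vero cells: virus adsorbed 60 min, then compound added in a carboxymethylcellulose overlay. Plaques counted after 36 h by crystal violet staining.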

Human gammaherpesvirus 4 = test: Antiviral activity against EBV infected in human AKATA cells assessed as reduction in IgG-induced lytic virus replication measured at 48 hrs post-lytic induction by qRT-PCR analysis; type: functional, organism-based; details: human gammaherpesvirus 4, 48 h; read-out: EC50
[1] = Antiviral activity against Mouse Cytomegalovirus Smith (ATCC VR-1399) infected in mouse MEF cells assessed as reduction in plaque formation measured after 3 days by crystal violet staining based assay; type: functional, cell-based, Murine cytomegalovirus (strain Smith)
Summary of the method: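 Plaque reduction with MCMV Smith in mouse embryonic fibroblasts, with compound in a carboxymethylcellulose overlay. Assay ended at 3 days and plaques counted after crystal violet staining.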

Human betaherpesvirus 5 [2] = test: (§2) Antiviral activity against pp28-luciferase expressing HCMV Towne infected in human HFF cells assessed as reduction in viral replication treated with compound at 24 hrs post viral infection at MOI of 1 PFU/cell and measured after 3 days by luciferase reporter gene assay; type: functional, organism-based; details: strain Towne
Summary of the method: (§3)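 Time-of-addition in HFFs infected with HCMV Towne (MOI 1). Add-on: compound added at 0, 6, 24 or 48 hpi. Removal: compound added right after infection and washed out after 0, 6, 24 or 48 h. Luciferase read at 72 hpi.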

Human betaherpesvirus 5 [3] = test: as §2, with “immediately after” for “at 24 hrs post”, “PFU/cell followed by compound washout after 6 hrs” for “PFU/cell”; type: functional; details: strain Towne; summary of the method: as §3
Human betaherpesvirus 5 [4] = test: Antiviral activity against HCMV Towne infected in human HFF cells assessed as reduction in viral entry into host cell by measuring nuclear localization of pp65 at 5 uM treated with compound for 24 hrs followed by viral infection at MOI of 0.01 to 1 PFU/cell measured at 2 hrs post infection by immunofluorescence microscopy; type: functional, organism-based; details: strain Towne
Summary of the method: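 HFFs on chamber slides pretreated 24 h with compound diluted in serum-free medium, then infected with HCMV Towne for 2 h. Heparin 30 μM as positive entry-block control. Cells methanol-fixed, then stained with anti-pp65 (1:50) and rhodamine anti-mouse IgG, with DAPI. Nuclear pp65 viewed by fluorescence microscopy at 40x; repeated three times.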

Human betaherpesvirus 5 [5] = test: Antiviral activity against HCMV Towne infected in human HFF cells assessed as reduction in viral DNA replication at 5 uM treated with compound following viral infection at MOI of 0.1 PFU/cell by US17 real time PCR analysis; type: functional, organism-based; details: strain Towne
Summary of the method: (§4)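 At set time points supernatants were harvested and cells lysed for DNA. Cell-associated viral DNA and supernatant viral DNA quantified by real-time PCR targeting a 151-bp conserved US17 region.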

Human betaherpesvirus 5 [6] = test: Antiviral activity against HCMV Towne infected in human HFF cells assessed as reduction in viral DNA yields in the supernatant at 5 uM treated with compound following viral infection at MOI of 0.1 PFU/cell by US17 real time PCR analysis; type: functional, organism-based; details: strain Towne; summary of the method: as §4
Human betaherpesvirus 5 [7] = test: Antiviral activity against HCMV Towne infected in human HFF cells assessed as reduction in plaque formation treated with compound following viral infection and incubated for 8 to 10 days by crystal violet staining based assay; type: functional, organism-based; details: Human betaherpesvirus 5, strain Towne
Human betaherpesvirus 5 [8] = test: Antiviral activity against GCV-resistant HCMV Towne infected in human HFF cells assessed as reduction in plaque formation treated with compound following viral infection and incubated for 8 to 10 days by crystal violet staining based assay; type: functional, organism-based; details: Human betaherpesvirus 5, strain Towne
Human betaherpesvirus 5 [9] = test: Antiviral activity against HCMV TB40 infected in human HFF cells assessed as reduction in plaque formation treated with compound following viral infection and incubated for 8 to 10 days by crystal violet staining based assay; type: functional, organism-based; details: Human betaherpesvirus 5, TB40, HFF
HFF = test: Cytotoxicity against human HFF cells assessed as reduction in cell viability incubated for 72 hrs or 10 days by MTT assay; type: cell-based
Summary of the method: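 MTT assay on uninfected cells exposed to compound for 72 h or 8–10 days, matching the antiviral assay durations. MTT (5 mg/mL stock in PBS) added, then 2–3 h at 37 °C. Formazan absorbance read at 560 nm.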

Human alphaherpesvirus 1 = test: Antiviral activity against HSV 1 infected in African green monkey Vero cells assessed as reduction in plaque formation incubated for 36 hrs by crystal violet staining based assay; type: functional, organism-based; details: vero; summary of the method: as §1
Human betaherpesvirus 5 [10] = test: Antiviral activity against HCMV Towne infected in human HFF cells assessed as reduction in plaque formation treated with compound following viral infection at MOI of 1 PFU/cell and measured at 10 days post-infection in presence of letermovir by crystal violet staining based assay; type: functional, organism-based; details: Human betaherpesvirus 5, strain Towne, 240 h
Human betaherpesvirus 5 [11] = test: Antiviral activity againstpp28-luciferase expressing HCMV Towne infected in human HFF cells assessed as reduction in viral replication treated with compound following viral infection at MOI of 1 PFU/cells measured after 3 days in presence of GCV by luciferase reporter gene assay; type: functional, organism-based; details: Human betaherpesvirus 5, strain Towne, 72 h
Summary of the method: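 HFFs in 96-well plates were infected with pp28-luciferase Towne HCMV, in which luciferase is driven by the UL99 late promoter, at MOI 1. A dose-response of each drug alone gave its EC₅₀. Combinations started at twice each EC₅₀ in DMEM with 4% FBS, followed by two-fold serial dilutions, and were added after infection. Luciferase was read in cell lysates at 72 hpi. The Bliss ratio is observed over expected inhibition.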

Human betaherpesvirus 5 [12] = test: Antiviral activity against HCMV TB40 infected in human HFF cells assessed as reduction in plaque formation at 0.75 to 10 uM treated with compound following viral infection at […] measured after 8 days by crystal violet staining analysis; type: functional, organism-based
Summary of the method: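 HFFs (2 × 10⁵/well) infected with HCMV TB40 at about 100 plaques/well for 90 min. Inoculum removed, then DMEM with 0.5% CMC, 4% FBS and compound added. Incubated at 37 °C; plaques stained with crystal violet and counted at 8 dpi. Experiment repeated three times; one representative shown.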

Human betaherpesvirus 5 [13] = test: Antiviral activity against pp28-luciferase harboring UL97 C607Y mutant expressing GCV-resistant HCMV Towne infected in human HFF cells assessed as reduction in viral replication at 1 to 5 uM treated with compound following viral infection at MOI of 0.1 PFU/cell and measured at 72 hrs post infection by luciferase reporter gene assay; type: functional, organism-based; details: strain Towne
Summary of the method: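 HFFs infected with GCV-resistant pp28-luciferase Towne (MOI 0.1), then treated with a compound dilution series. Luciferase, driven by the UL99 late promoter, read in cell lysates at 72 hpi. Data are mean ± SD of triplicates from a single experiment.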

Human betaherpesvirus 5 [14] = test: Inhibition of viral protein expression in HCMV Towne infected in human HFF cells assessed as reduction in IE1 expression at 0.3 to 10 uM treated with compound following viral infection at MOI of 1 PFU/cell measured at 72 hrs post infection by Western blot analysis; type: functional, organism-based; details: strain Towne
Summary of the method: (§5)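 HFFs infected with HCMV Towne (MOI 1), then treated with compound. Lysates taken at 72 hpi, equal protein loaded on 8–10% Tris-glycine SDS-PAGE and transferred to PVDF. Primary antibodies overnight at 4 °C, HRP secondary, chemiluminescent detection; β-actin as loading control.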

Human betaherpesvirus 5 [15] = test: Inhibition of viral protein expression in HCMV Towne infected in human HFF cells assessed as reduction in IE2 expression at 0.3 to 10 uM treated with compound following viral infection at MOI of 1 PFU/cell measured at 72 hrs post infection by Western blot analysis; type: functional, organism-based; details: strain Towne; summary of the method: as §5

Nc1nc2c(ncn2COC(CO)CO)c(=O)[nH]1 [GANCICLOVIR] gave an EC50 (Human alphaherpesvirus 2; Human alphaherpesvirus 2, Vero, 36 h, read-out: EC50) of 580 nM, an EC50 (Human gammaherpesvirus 4) of 5200 nM and an EC50 ([1]; Murid betaherpesvirus 1, ATCC VR-1399, MEF, 72 h, read-out: EC50) of 960 nM. For the same compound, the Activity (Human betaherpesvirus 5 [2]) was “inactive”, the Activity (Human betaherpesvirus 5 [3]) was “Active” and the Activity (Human betaherpesvirus 5 [4]) was “inactive”. For the same compound, the Activity (Human betaherpesvirus 5 [5]) was “Active” and the Activity (Human betaherpesvirus 5 [6]) was “Active”.

CCN1CCN(CCCNC(=O)c2ccc3c(c2)sc2nc(-c4ccc(OC)cc4)cn23)CC1 showed an EC50 (Human betaherpesvirus 5 [7]) of 850 nM, an EC50 (Human betaherpesvirus 5 [8]) of 840 nM and an EC50 (Human betaherpesvirus 5 [9]) of 1210 nM. For the same compound, the CC50 (HFF) was 70900 nM, the EC50 (Human alphaherpesvirus 1) was “Not Active” and the EC50 (Human alphaherpesvirus 2; vero) was “Not Active”. For the same compound, the EC50 (Human gammaherpesvirus 4) was 1920 nM, the EC50 ([1]; mef) was “Not Active” and the Activity (Human betaherpesvirus 5 [2]) was “inactive”. The Activity (Human betaherpesvirus 5 [3]) was “Active”, the EC50 (Human betaherpesvirus 5 [10]) was 610 nM and the EC50 (Human betaherpesvirus 5 [11]) was 690 nM. For the same compound, the Activity (Human betaherpesvirus 5 [12]) was “Active”, the Activity (Human betaherpesvirus 5 [13]) was “Active” and the inhibition (Human betaherpesvirus 5 [14]) was “Active”. The inhibition (Human betaherpesvirus 5 [15]) was “Active”, the Activity (Human betaherpesvirus 5 [5]) was “Active” and the Activity (Human betaherpesvirus 5 [6]) was “Active”.
